# Screens (PubChem BioAssay)
# M1 antag: antagonists of rat M1 muscarinic receptor | P08482 | CHO-M1 cells, Fluo-4 calcium, ACh EC80 antagonist mode; stronger effect = lower value | B-score at 10 µM | 3.4% of 64,000 active | AID 628;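 active = calcium fluorescence response, raw or row-and-column corrected B-score, differing from the plate sample mean either way at a set confidence level, mostly lower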
# M1 agonist: M1 muscarinic receptor agonism; B-score at 10 µM; CHO-M1 cells, Fluo-4 calcium fluorescence, agonist mode; stronger effect = higher value; 3% of 64,000 active;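 active = fluorescence rise, raw or as B-score row- and column-corrected plate score, outside the 99.7% band of its plate's samples, either direction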
# D1 mod: allosteric modulators of human D1 dopamine receptor; HEK293 D1, CRE-luciferase, dopamine EC30 potentiation; actives deviate in either direction; P21728; 5.9% of 58,000 active; B-score at 10 µM; AID 641;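 active = luminescence count or its row- and column-corrected plate score outside the 99.7% band of the plate's sample wells, on either side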
# S1P1 ag pot: S1P1 (human) agonism or agonism potentiation; P21453; 0.57% of 56,000 active; S1P1 CRE-bla cells, forskolin, beta-lactamase FRET, potentiator mode; S1P1 agonist co-added at EC20, 2 nM; 100% = saturating reference agonist, 0% = basal; activation, % at 9.5 µM; AID 449;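 active = activation above a cutoff set at the mean activation of all tested compounds plus 3 SD, cut at about 54% in these data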;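 note: forskolin at 4 µM as EC80 and the EC20 agonist is SEW2871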
# S1P3 agonist: agonists of human S1P3 receptor; AID 373; 0.1% of 60,000 active; S1P3 NFAT-BLA reporter cells, agonism, FRET ratio; relative to 1 µM S1P, basal subtracted; activation, % at 4.5 µM; Q99500;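 active = activation above the screen-wide mean plus 3 SD, cut at about 4.5% in these data, passing the limit was not always enough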
# Target sequence (Q99500 whole entry, looked up): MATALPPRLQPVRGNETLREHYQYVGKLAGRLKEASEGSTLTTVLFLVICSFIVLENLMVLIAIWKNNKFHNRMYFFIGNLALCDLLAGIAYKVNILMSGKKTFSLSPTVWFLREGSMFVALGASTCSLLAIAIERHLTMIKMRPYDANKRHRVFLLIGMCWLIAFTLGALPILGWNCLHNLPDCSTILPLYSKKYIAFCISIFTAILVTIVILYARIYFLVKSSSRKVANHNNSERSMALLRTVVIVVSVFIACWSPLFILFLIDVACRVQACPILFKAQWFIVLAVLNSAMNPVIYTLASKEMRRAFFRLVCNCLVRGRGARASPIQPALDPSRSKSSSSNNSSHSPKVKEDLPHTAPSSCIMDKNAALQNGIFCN
#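 Assay system: CHO cells stably expressing human S1P3, Gα16 and NFAT-β-lactamase reporter. Timing: overnight plating, 4 h compound 37 °C, 2 h substrate RT. Signal: β-lactamase FRET emission ratio 460/535 nm. Measure: percent activation versus median 1 µM S1P response, basal-subtracted, per plate. Repeats: primary screen single test, confirmation screen in triplicate.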
# M1 ag confirm: confirmation of rat M1 muscarinic receptor agonists; CHO-M1 cells, Fluo-4 calcium fluorescence, agonist mode; actives lie on both sides; shares compounds with M1 agonist; fluorescence change (max-min) at 10 µM; AID 1488; 19% of 1,700 active;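 active = fluorescence change differs from the solvent-only DMSO control mean at a set confidence level in both duplicate runs; inconclusive = differs from solvent-only control mean in just one of two runs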;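 note: an EC20 dose of acetylcholine follows compound addition during the same imaging run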
# M4 agonist ctr: rat M4 muscarinic agonism, M1 counter-screen | CHO M4/Gqi5 cells, Fluo-4 calcium fluorescence, agonist mode; actives lie on both sides | shares compounds with M1 agonist | AID 1741 | fluorescence change (max-min) at 10 µM | 9% of 1,700 active;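 active = fluorescence change differing from the plate's solvent-only control wells at 99.7% confidence in both duplicates, whether higher or lower; inconclusive = differs from solvent controls in only one of two duplicates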
# A number is an active result; i = inactive; ? = inconclusive; nt = no result shown. Sampled rows, rich in hits. Any-hit rate of the full collection: about 11%.
SMILES,M1 antag,M1 agonist,D1 mod,S1P1 ag pot,S1P3 agonist,M1 ag confirm,M4 agonist ctr
O=C(CSCC(=O)N1CCCCC1)OCC(=O)c1c[nH]c2ccccc12,i,i,i,i,i,nt,nt
COC(=O)/C=c1\sc2n(c1=O)C(C)=CC(C)(C)N=2,i,5.62,nt,i,i,i,i
CCN(CC)c1nc2ccccc2nc1C(C#N)C(=O)NCCc1ccccc1 (stereo not given),i,219,i,i,i,2068,1724
CN(C)c1ccc(/C=C/c2cc[n+]([O-])cc2)cc1,i,247,i,i,i,876,895
CCOC(=O)c1cnc(SCC(=O)Nc2nc(C)c(C)s2)nc1N,i,i,i,i,i,nt,nt
CCCCCOC(=O)c1ccccc1C(=O)O,i,3,i,i,i,i,?
N#CCOc1nc(N2CCOCC2)nc(N2CCOCC2)n1,i,i,i,i,i,nt,nt
CC(=O)c1c(C)[nH]c(C(=O)NCCc2cccc(C)c2)c1C,i,-2.4,-2.7,i,i,?,?
Cc1cc(C)nc(SCC(=O)NCc2ccco2)n1,i,2.4,i,nt,i,-22,i
CC1CC(=O)c2cnc(Nc3cccc(C(F)(F)F)c3)nc2C1 (stereo not given),i,3,i,i,i,i,i
O=C(c1cccs1)c1no[n+]([O-])c1C(=O)c1cccs1,-3.19,12.1,i,i,i,i,i
CC(=O)N1CCN(c2nc3cc4c(cc3nc2NS(=O)(=O)c2ccccc2)OCCO4)CC1,i,i,i,i,i,nt,nt
COc1cccc(C2C(C(=O)OCc3ccccc3)=C(C)Nc3ncnn32)c1OC (stereo not given),i,i,i,i,i,nt,nt
COc1ccc(Nc2ncnc3nc[nH]c23)cc1OC,i,i,nt,i,i,nt,nt
CCOC(=O)C1CCCN(Cc2cc(OC)c(O)c(OC)c2)C1 (stereo not given),i,3.2,i,i,i,60,i
CC(C)c1cc(=O)oc2c3c4c(cc12)CCCN4CCC3,i,106,i,i,i,612,614
CN(C)CCCN1C(=O)C(O)=C(C(=O)c2cccs2)C1c1ccccn1 (stereo not given),i,i,i,i,i,nt,nt
c1ccc(Cc2nc(-c3ccccn3)no2)cc1,i,i,i,i,i,nt,nt
Cc1ccc(-c2noc(CCC(=O)NCCCN3CCN(c4ccc(F)cc4)CC3)n2)cc1,-2.57,5.28,-4.98,i,i,i,i
COC(=O)c1ccccc1NC(=O)COC(=O)c1ccc(C)c(NC(=O)c2ccco2)c1,i,5.32,i,i,i,i,?
COc1cccc(NC(=O)C2CCCN(S(=O)(=O)c3cccc4cccnc34)C2)c1 (stereo not given),i,3.11,i,i,i,?,i
C=CCOc1c(Cl)cc(/C=N/O)cc1OC,i,i,i,i,i,nt,nt
CCn1cc(C(C)NC(=O)COc2ccc(Cl)cc2C)c(C)n1 (stereo not given),i,i,i,i,i,nt,nt
Cc1cc(N2CCN(c3ccccc3)CC2)nc(-n2nc(C)cc2C)n1,i,i,i,i,i,nt,nt
Cc1ccc(SC/C(O)=C(\C#N)c2nc3ccccc3s2)cc1,i,3.3,i,i,i,i,i
SMILES,M1 antag,M1 agonist,D1 mod,S1P1 ag pot,S1P3 agonist,M1 ag confirm,M4 agonist ctr
CN(C)C=Nc1c(Br)cc(Br)c2nonc12,i,61,i,i,i,278,617
COc1cccc(C(c2nnnn2CCc2ccccc2)N2CCN(c3ccccc3)CC2)c1OC (stereo not given),i,i,i,i,i,nt,nt
O=C(CSc1ccc2nnc(-c3ccncc3)n2n1)N1CCc2ccccc21,i,i,i,i,i,nt,nt
CCCC(=O)Nc1ccc(NC(=O)c2ccco2)c(OC)c1,i,i,i,i,i,nt,nt
CCN=C1SC(CC(=O)NC2CCCCC2)C(=O)N1CC (stereo not given),i,i,i,i,i,nt,nt
O=C(Nc1ccccc1NC(=O)c1c(F)c(F)c(F)c(F)c1F)c1c(F)c(F)c(F)c(F)c1F,i,2.9,i,i,i,i,?
O=C(OCc1cccs1)c1ccccc1NS(=O)(=O)c1ccc2c(c1)OCCO2,i,4,i,i,i,i,i
Cn1c(-n2c(CCN3C(=O)c4ccccc4C3=O)nc3ccccc3c2=O)nc2ccccc21,i,i,i,i,i,nt,nt
CCOC(=O)N1CCC(N2Cc3cccc(C(=O)Nc4ccc(OC)c(OC)c4)c3C2=O)CC1,-4,9,-2.2,i,i,i,i
COc1cc2[nH]c(=S)n(NC(=O)CC(C)C)c(=O)c2cc1OC,i,i,i,nt,i,nt,nt
CCC(=O)N1CCN(c2ccc(NC(=O)c3cc4ccccc4o3)cc2Cl)CC1,-1.9,4.5,-3.9,nt,i,i,i
CCOc1ccccc1Nc1nc(N)nc(CN(C)C2CCCCC2)n1,i,i,i,nt,i,nt,nt
C=CCN(c1ccccc1)S(=O)(=O)c1ccc2c(c1)oc(=O)n2C,i,i,i,i,i,nt,nt
Cc1nc2ccc(S(=O)(=O)NCC(=O)N3CCCC(C)C3)cc2s1 (stereo not given),i,i,i,i,i,nt,nt
O=C(O)c1cc(O)c2c(c1)C(=O)c1cccc(O)c1C2=O,i,67,i,i,i,189,?
O=C1COc2ccc3ccccc3c2CN1,i,i,i,nt,nt,nt,nt
Cc1ccc(-c2nnc3c4ccccc4c(C)nn23)cc1S(=O)(=O)N1CCN(CCO)CC1,i,4.2,i,i,i,i,i
CN1/C(=N\O)c2cccc3cccc1c23,i,6.9,i,i,i,i,i
COc1ccc(S(=O)(=O)N2CCN(C(=O)NC3CCCCC3)CC2)cc1OC,nt,i,i,i,i,nt,nt
CCOC(=O)c1c(NC(=O)c2ccco2)sc2c1CCCC2,nt,nt,i,i,i,nt,nt
O=C(C1CCN(S(=O)(=O)c2cccc3cccnc23)CC1)N1CCN(c2ccccc2)CC1,i,i,i,i,i,nt,nt
CCN(CC)S(=O)(=O)c1ccc(C(=O)N2CCN=C2SC)cc1,i,16,i,i,i,?,i
CC(=O)c1c(C)[nH]c(C(=O)Nc2cc(C)ccc2C)c1C,i,i,i,i,i,nt,nt
O=C(OCn1nnc2ccccc2c1=O)C1CCCCC1,i,i,nt,i,i,nt,nt
CSc1nc2c(cnn2-c2ccc(C)c(C)c2)c(=O)[nH]1,i,i,i,i,i,nt,nt
